Experimental data taken from ChEMBL document CHEMBL3627597, “Synthesis of Fluorine-Containing Phosphodiesterase 10A (PDE10A) Inhibitors and the In Vivo Evaluation of F-18 Labeled PDE10A PET Tracers in Rodent and Nonhuman Primate” (J Med Chem, 2015).

Tests used:
[1] = system: Liver; test: Biodistribution in Sprague-Dawley rat liver at 1.48 to 2.22 MBq, iv measured at 5 mins by gamma counting analysis; type: ADME, organism-based; conditions: in vivo
Procedure, shortened: (§1)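 Male Sprague-Dawley rats (250 - 400 g), tail-vein injection of 1.48 - 2.22 MBq radiotracer under 2.5% isoflurane in oxygen; n=4 per time point, euthanized at 5, 30 and 60 min p.i. Brain regions obtained by gross dissection; peripheral tissues collected. Samples weighed, gamma-counted against a diluted-injectate standard; %ID/g calculated.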

[2] = system: Nucleic Acid; test: Ratio of drug level in striatum to frontal in cynomolgus monkey at 185 to 259 MBq, iv measured at 40 mins by micro PET image analysis; type: ADME, organism-based, Macaca fascicularis; conditions: in vivo
Procedure, shortened: (§2)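 Adult male cynomolgus macaques (~4–6 kg), three independent PET studies per tracer on a microPET Focus 220. Animals fasted 12 h and anesthetized with ketamine (10 mg/kg) plus glycopyrrolate (0.13 mg/kg) i.m. A 10 min positioning transmission scan and a 45 min attenuation transmission scan were run, then a 3 h dynamic emission scan after venous tracer injection. Regional TACs came from ROIs, expressed as SUV (body weight, injected dose).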

[3] = Metabolic stability in cynomolgus monkey plasma assessed as compound remaining at 185 to 259 MBq, iv measured at 15 mins by HPLC analysis; type: ADME, organism-based, Macaca fascicularis; conditions: read-out: Stability
Procedure, shortened: (§3)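 Arterial blood (~1.5 mL) drawn at 2, 15, 30, 60 and 90 min p.i. into heparinized syringes, then centrifuged to plasma. Plasma deproteinated with 2 parts ice-cold methanol. Extract run on C-18 HPLC, MeCN/0.1 M ammonium formate pH 4.5, 0.9 mL/min, UV 254 nm. 1-min fractions over 16 min were well-counted and decay-corrected; parent percentage taken from recovered activity.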

[4] = system: Blood; test: Biodistribution in Sprague-Dawley rat blood at 1.48 to 2.22 MBq, iv measured at 5 mins by gamma counting analysis; type: ADME, organism-based; conditions: in vivo; procedure, shortened: as §1
[5] = system: Nucleic Acid; test: Ratio of drug level in striatum to occipital in cynomolgus monkey at 185 to 259 MBq, iv measured at 40 mins by micro PET image analysis; type: ADME, organism-based, Macaca fascicularis; conditions: in vivo; procedure, shortened: as §2
[6] = system: Nucleic Acid; test: Ratio of drug level in striatum to temporal region in cynomolgus monkey at 185 to 259 MBq, iv measured at 70 mins by micro PET image analysis; type: ADME, organism-based, Macaca fascicularis; conditions: in vivo; procedure, shortened: as §2
[7] = system: Muscle tissue; test: Biodistribution in Sprague-Dawley rat muscle at 1.48 to 2.22 MBq, iv measured at 5 mins by gamma counting analysis; type: ADME, organism-based; conditions: in vivo; procedure, shortened: as §1
[8] = system: Muscle tissue; test: Biodistribution in Sprague-Dawley rat muscle at 1.48 to 2.22 MBq, iv measured at 30 mins by gamma counting analysis; type: ADME, organism-based; conditions: in vivo, 0.5 h; procedure, shortened: as §1
[9] = system: Blood; test: Biodistribution in Sprague-Dawley rat blood at 1.48 to 2.22 MBq, iv measured at 30 mins by gamma counting analysis; type: ADME, organism-based; conditions: in vivo, 0.5 h; procedure, shortened: as §1
[10] = system: Nucleic Acid; test: Ratio of drug level in striatum to occipital in cynomolgus monkey at 185 to 259 MBq, iv measured at 70 mins by micro PET image analysis; type: ADME, organism-based, Macaca fascicularis; conditions: in vivo; procedure, shortened: as §2
[11] = system: Striatum; test: Biodistribution in Sprague-Dawley rat striatum at 1.48 to 2.22 MBq, iv measured at 30 mins by gamma counting analysis; type: ADME, organism-based; conditions: in vivo, 0.5 h; procedure, shortened: as §1
[12] = system: Bone; test: Biodistribution in Sprague-Dawley rat bone at 1.48 to 2.22 MBq, iv measured at 60 mins by gamma counting analysis; type: ADME, organism-based, Bone element; conditions: in vivo, 1 h; procedure, shortened: as §1
[13] = system: Kidney; test: Biodistribution in Sprague-Dawley rat kidney at 1.48 to 2.22 MBq, iv measured at 60 mins by gamma counting analysis; type: ADME, organism-based; conditions: in vivo, 1 h; procedure, shortened: as §1
[14] = system: Nucleic Acid; test: Ratio of drug level in striatum to cerebellum in cynomolgus monkey at 185 to 259 MBq, iv measured at 70 mins by micro PET image analysis; type: ADME, organism-based, Macaca fascicularis; conditions: in vivo; procedure, shortened: as §2
[15] = system: Liver; test: Biodistribution in Sprague-Dawley rat liver at 1.48 to 2.22 MBq, iv measured at 60 mins by gamma counting analysis; type: ADME, organism-based; conditions: in vivo, 1 h; procedure, shortened: as §1
[16] = Metabolic stability in cynomolgus monkey plasma assessed as compound remaining at 185 to 259 MBq, iv measured at 60 mins by HPLC analysis; type: ADME, organism-based, Macaca fascicularis; conditions: read-out: Stability; procedure, shortened: as §3
[17] = system: Kidney; test: Biodistribution in Sprague-Dawley rat kidney at 1.48 to 2.22 MBq, iv measured at 5 mins by gamma counting analysis; type: ADME, organism-based; conditions: in vivo; procedure, shortened: as §1
[18] = system: Rattus norvegicus; test: Biodistribution in Sprague-Dawley rat fat tissue at 1.48 to 2.22 MBq, iv measured at 5 mins by gamma counting analysis; type: ADME, organism-based, Adipose tissue; conditions: in vivo; procedure, shortened: as §1
[19] = system: Kidney; test: Biodistribution in Sprague-Dawley rat kidney at 1.48 to 2.22 MBq, iv measured at 30 mins by gamma counting analysis; type: ADME, organism-based; conditions: in vivo, 0.5 h; procedure, shortened: as §1
[20] = system: Brain; test: Biodistribution in Sprague-Dawley rat brain at 1.48 to 2.22 MBq, iv measured at 5 mins by gamma counting analysis; type: ADME, organism-based; conditions: in vivo; procedure, shortened: as §1
[21] = system: Nucleic Acid; test: Ratio of drug level in striatum to white matter in cynomolgus monkey at 185 to 259 MBq, iv measured at 40 mins by micro PET image analysis; type: ADME, organism-based, Macaca fascicularis; conditions: in vivo; procedure, shortened: as §2
[22] = Ratio of drug level in striatum to cerebellum in Sprague-Dawley rat at 1.48 to 2.22 MBq, iv measured at 5 to 30 mins by gamma counting analysis; type: ADME, organism-based; conditions: in vivo
Procedure, shortened: (§4)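 Striatum, cerebellum and cortex obtained by gross dissection from Sprague-Dawley rats (250 - 400 g, n=4 per time point) after tail-vein injection of 1.48 - 2.22 MBq under isoflurane anesthesia. Tissues weighed and gamma-counted with an injectate standard to give %ID/g; ratios taken from striatal versus non-target uptake.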

[23] = Metabolic stability in cynomolgus monkey plasma assessed as compound remaining at 185 to 259 MBq, iv measured at 90 mins by HPLC analysis; type: ADME, organism-based, Macaca fascicularis; conditions: read-out: Stability; procedure, shortened: as §3
[24] = system: Nucleic Acid; test: Ratio of drug level in striatum to cortex in Sprague-Dawley rat at 1.48 to 2.22 MBq, iv measured at 5 to 30 mins by gamma counting analysis; type: ADME, organism-based; conditions: in vivo; procedure, shortened: as §4
[25] = system: Nucleic Acid; test: Ratio of drug level in striatum to frontal in cynomolgus monkey at 185 to 259 MBq, iv measured at 70 mins by micro PET image analysis; type: ADME, organism-based, Macaca fascicularis; conditions: in vivo; procedure, shortened: as §2
[26] = system: Muscle tissue; test: Biodistribution in Sprague-Dawley rat muscle at 1.48 to 2.22 MBq, iv measured at 60 mins by gamma counting analysis; type: ADME, organism-based; conditions: in vivo, 1 h; procedure, shortened: as §1
[27] = Metabolic stability in cynomolgus monkey plasma assessed as compound remaining at 185 to 259 MBq, iv measured at 30 mins by HPLC analysis; type: ADME, organism-based, Macaca fascicularis; conditions: read-out: Stability; procedure, shortened: as §3
[28] = Metabolic stability in cynomolgus monkey plasma assessed as compound remaining at 185 to 259 MBq, iv measured at 2 mins by HPLC analysis; type: ADME, organism-based, Macaca fascicularis; conditions: read-out: Stability; procedure, shortened: as §3
[29] = system: Brain; test: Biodistribution in Sprague-Dawley rat brain at 1.48 to 2.22 MBq, iv measured at 60 mins by gamma counting analysis; type: ADME, organism-based; conditions: in vivo, 1 h; procedure, shortened: as §1
[30] = system: Nucleic Acid; test: Ratio of drug level in striatum to temporal region in cynomolgus monkey at 185 to 259 MBq, iv measured at 40 mins by micro PET image analysis; type: ADME, organism-based, Macaca fascicularis; conditions: in vivo; procedure, shortened: as §2
[31] = system: Nucleic Acid; test: Ratio of drug level in striatum to hippocampus in cynomolgus monkey at 185 to 259 MBq, iv measured at 40 mins by micro PET image analysis; type: ADME, organism-based, Macaca fascicularis; conditions: in vivo; procedure, shortened: as §2
[32] = system: Brain; test: Biodistribution in Sprague-Dawley rat brain at 1.48 to 2.22 MBq, iv measured at 30 mins by gamma counting analysis; type: ADME, organism-based; conditions: in vivo, 0.5 h; procedure, shortened: as §1
[33] = system: Bone; test: Biodistribution in Sprague-Dawley rat bone at 1.48 to 2.22 MBq, iv measured at 30 mins by gamma counting analysis; type: ADME, organism-based, Bone element; conditions: in vivo, 0.5 h; procedure, shortened: as §1

## Cn1cc(-c2ccncc2)c(-c2ccc(OCc3nc4ccccc4cc3OCC[18F])cc2)n1
[1]
  Drug uptake: 4.24 % ID/g
[2]
  Ratio: > 3
[3]
  remaining at 0.25 h: 90%
[4]
  Drug uptake: 0.343 % ID/g
[5]
  Ratio: > 3
[6]
  Ratio: > 5
[7]
  Drug uptake: 0.166 % ID/g
[8]
  Drug uptake: 0.156 % ID/g
[9]
  Drug uptake: 0.306 % ID/g
[10]
  Ratio: > 5
[11]
  Drug uptake: Active
[12]
  Drug uptake: 0.224 % ID/g
[13]
  Drug uptake: 0.841 % ID/g
[14]
  Ratio: > 5
[15]
  Drug uptake: 1.8 % ID/g
[16]
  remaining at 1 h: 55%
[17]
  Drug uptake: 1.789 % ID/g
[18]
  Drug uptake: 0.119 % ID/g
[19]
  Drug uptake: 1.022 % ID/g
[20]
  Drug uptake: 0.092 % ID/g
[21]
  Ratio: > 3
[22]
  Ratio: > 2
[23]
  remaining at 1.5 h: 45%
[24]
  Ratio: > 2
[25]
  Ratio: > 5
[26]
  Drug uptake: 0.134 % ID/g
[27]
  remaining at 0.5 h: 73%
[28]
  remaining at 2 min: 99%
[29]
  Drug uptake: 0.149 % ID/g
[30]
  Ratio: > 3
[31]
  Ratio: > 3
[32]
  Drug uptake: 0.129 % ID/g
[33]
  Drug uptake: 0.144 % ID/g
